# eLon inh = inhibitors of E. coli Lon protease; P0A9M0; purified E. coli Lon protease, fluorescence polarization; AID 602123; 360,000 tested, 0.42% active; inhibition, % at 7.94 µM; in the data active = inhibition above about 13%, passing the limit was not always enough;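 note: 0% = enzyme with probe and DMSO and 100% = no enzyme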
# PRMT1 inh = inhibitors of human PRMT1; 370,000 tested, 1.3% active; AID 652257; recombinant PRMT1, activity-based probe fluorescence polarization; inhibition, % at 2.79 µM;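 active = inhibition above about 21% made by adding two undisclosed values, limit read from the data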
# TDP2 absorb = TDP2 (human) inhibition, absorbance primary screen; inhibition, % at 12.8 µM; recombinant TDP2, T5PNP hydrolysis, p-nitrophenol absorbance 415 nm; 370,000 tested, 0.34% active;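 active = inhibition above the mean of all tested compounds plus 3 SD, set per campaign, cut at about 25% in these data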;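 note: 0% = DMSO with enzyme and 100% = buffer with substrate but no TDP2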
#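 Incubation: 2 h at 37 °C; Test system: recombinant human TDP2; Quantity: enzyme 120 nM; Read-out basis: percent inhibition; Medium: 50 mM Tris-HCl pH 7.5 with Mg2+, KCl, DTT, BSA; Repeats: single replicate; Compound: 12.8 µM single point, 1% DMSO; Signal: epi absorbance; Reagent: 5 mM T5PNP chromogenic substrate; Benchmarks: no-enzyme high, DMSO-plus-enzyme low.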
# PAD4 inh = PAD4 (human) enzyme inhibition | recombinant PAD4, RCA probe fluorescence polarization | Q9UM07 | 330,000 tested, 0.41% active | inhibition, % at 6.36 µM;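 active = percent inhibition above a cutoff equal to the mean of all tested compounds plus 3 SD, cut at about 15% in these data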;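 note: 0% = PAD4 with RCA probe and DMSO and 100% = probe without PAD4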
# Target sequence (Q9UM07 whole entry, looked up): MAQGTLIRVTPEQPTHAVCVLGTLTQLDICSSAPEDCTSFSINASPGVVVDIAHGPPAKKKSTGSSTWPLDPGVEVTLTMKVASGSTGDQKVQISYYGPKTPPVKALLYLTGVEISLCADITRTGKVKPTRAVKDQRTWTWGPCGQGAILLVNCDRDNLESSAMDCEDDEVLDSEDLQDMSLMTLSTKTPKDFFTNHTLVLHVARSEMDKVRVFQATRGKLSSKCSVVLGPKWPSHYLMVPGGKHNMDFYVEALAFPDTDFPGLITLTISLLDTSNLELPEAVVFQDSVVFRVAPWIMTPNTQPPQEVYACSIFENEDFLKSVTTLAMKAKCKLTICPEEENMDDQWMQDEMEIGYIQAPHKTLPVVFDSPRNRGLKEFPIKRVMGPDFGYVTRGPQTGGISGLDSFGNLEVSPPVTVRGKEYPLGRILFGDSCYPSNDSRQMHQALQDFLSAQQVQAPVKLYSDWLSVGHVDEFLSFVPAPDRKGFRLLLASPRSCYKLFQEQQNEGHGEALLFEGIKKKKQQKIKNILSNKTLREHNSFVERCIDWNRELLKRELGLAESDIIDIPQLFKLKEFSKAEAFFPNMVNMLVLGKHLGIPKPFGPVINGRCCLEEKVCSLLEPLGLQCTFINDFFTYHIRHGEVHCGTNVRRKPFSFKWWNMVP
# GSTO1 counter = blocks human GSTO1 in RBBP9 counter-screen; P78417; recombinant GSTO1, activity-based probe fluorescence polarization; inhibition, % at 5.96 µM; 300,000 tested, 1.1% active; AID 1974;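 active = inhibition above the campaign mean inhibition plus 3 SD, cut at about 35% in these data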;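 note: 0% = GSTO1-1 with DMSO and 100% = wells lacking GSTO1-1 enzyme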
# E coli Lon conf = E. coli Lon inhibition confirmation. shares compounds with eLon inh. purified E. coli Lon, fluorescence polarization. inhibition, % at 7.94 µM. 1,400 tested, 31% active. AID 602230; in the data active = inhibition above about 16%;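 note: 0% = enzyme with probe and DMSO and 100% = no enzyme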
# Numbers without * were called inactive; . = no result given. An excerpt weighted towards active compounds, which were near 2.5% of everything screened.
SMILES,eLon inh,PRMT1 inh,TDP2 absorb,PAD4 inh,GSTO1 counter,E coli Lon conf
COC(=O)[C@]12C[C@H](CC(=O)N3CCN(C(=O)C4CC4)CC3)C(=O)N(CCc3ccc(OC)c(OC)c3)C1=C[C@H](C1CCCC1)O[C@@H]2C,.,1,-3,.,.,.
CCCC(=O)N(Cc1cc(=O)[nH]c2ccccc12)c1ccc(C)cc1C,-12,-6,-5,.,.,.
Cc1oc2ccc(Br)cc2c(=O)c1-c1nn[nH]n1,21*,3,5,1,13,-68
Cc1ccc(-c2nc3ncccc3o2)cc1NC(=O)c1cccnc1,31*,3,-8,-6,1,-8
CCOC(=O)c1ccc(CNC(=O)CSc2nc(NC(=O)c3ccccc3)c3c(C)c(C)oc3n2)cc1,17*,-2,7,-3,3,-4
CCCOc1cc(N)ccc1C(=O)OCCN(CC)CC,6,-3,-5,-2,6,.
CCCCn1c(=O)[nH]c2nc3cc(NC(C)=O)ccc3nc2c1=O,35*,8,4,3,-3,33*
CCOC(=O)c1c(=O)n(O)c2ccc(OC)cc2[n+]1[O-],83*,12,8,12,2,29*
COc1ccc(-n2c(SCC(=O)Nc3ccccc3-c3ccccc3)nnc2-c2ccccn2)cc1,.,-6,-12,.,.,.
Cc1ccc(NC2=CC(=O)C(=O)c3ccccc32)c(C)c1,-7,-1,13,-12,.,.
COc1cc(NC(=O)C2CCCN(S(=O)(=O)c3cccs3)C2)cc(OC)c1 (centres undefined),.,2,5,.,.,.
O=C1C=C(c2cc3ccccc3s2)C[C@@H](c2ccc(F)cc2)C1,-18,0,9,0,.,.
CCCCCCC(=O)N=Nc1c(O)[nH]c2ccc([N+](=O)[O-])cc12,-21,-3,7,-2,4,.
N#Cc1c(NCc2ccccc2)ccnc1NCc1cccnc1,17*,1,2,-3,1,-54
COc1ccc(S(=O)(=O)N2CN(Cc3ccco3)c3nc4ccccc4nc32)cc1,28*,9,-6,-1,1,-11
O=S(=O)(NN=C1CCCCCC1)c1ccccc1,-7,2,-10,-2,7,.
CCCc1c(O)nc(SC2CC(=O)N(c3ccc(C)c(Cl)c3)C2=O)[nH]c1=O (centres undefined),2,0,8,1,3,.
CCCNC(=O)C1(C)CCN(C(=O)c2ccc3snnc3c2)C1 (centres undefined),-7,1,9,.,.,.
COc1cccc(-n2c(Cc3cc(=O)[nH]c(=O)[nH]3)nnc2SCC(=O)N2CCCCC2)c1,16*,2,-6,1,10,23*
CC(NC(=O)c1ccccc1Cl)c1nnc(SCC(=O)Nc2ccc(C(=O)O)cc2)n1C (centres undefined),29*,0,-1,-5,9,-15
c1cncc(Nc2c3ccccc3nc3ccccc23)c1,25*,10,14,5,-9,-5
Cc1ccc(-c2nnc(N3CCN(C(=O)Cn4c(=O)n(C)c5ccccc54)CC3)c3ccccc23)cc1,24*,-2,4,-4,8,2
CCSc1nnc(-c2cccs2)o1,65*,-4,6,1,-2,-3
COC(=O)C1=C(C)N(Cc2ccc(C(F)(F)F)cc2)C(=NCc2ccccc2C(F)(F)F)NC1c1ccccc1 (centres undefined),.,-2,4,.,.,.
CSCCC(NC(=O)c1ccc(Cl)cc1)C(=O)OCC(=O)Nc1ccc(C#N)cc1 (centres undefined),35*,3,3,-4,2,1
SMILES,eLon inh,PRMT1 inh,TDP2 absorb,PAD4 inh,GSTO1 counter,E coli Lon conf
Cc1ccccc1-c1csc(N)n1,2,4,-17,.,.,.
Cc1cc(C)n2nc(-c3ccccc3)c(-c3ccccc3)c2n1,0,0,-20,1,0,.
CCN1CCN(Cc2ccc(NC(=O)c3cccc(-c4ccc5nc(NC(=O)C6CC6)sc5n4)c3)cc2C(F)(F)F)CC1,.,3,2,.,.,.
CC(=O)Nc1sc2c(c1-c1nc3ccccc3s1)CCN(C(C)C)C2,-245,.,.,-1,5,.
S=c1[nH]nc(-c2cc(-c3ccccc3)n[nH]2)n1/N=C/c1ccccc1,3,3,7,2,3,.
F[B-](F)(F)c1cc2cc(Br)ccc2s1,27*,.,.,.,.,40*
Oc1ccc(Nc2nc(-c3ccccc3F)nc3ccccc23)cc1,17*,0,-5,-1,6,8
Cc1cc(Oc2cccc3c2S(=O)(=O)N(C2CCCC2)CC(COCc2ccccc2)O3)cc(C)c1C (centres undefined),0,6,-2,.,.,.
O=c1[nH][nH]c(=O)c2nc(Nc3ccccc3)ncc12,-4,-2,1,.,.,.
Cc1ccc(N(CC(O)CN2CCOCC2)S(=O)(=O)c2ccc([N+](=O)[O-])cc2)cc1 (centres undefined),17*,1,8,4,5,-13
COc1cc(OC)cc(C(=O)OCc2cc3ccccc3[nH]c2=O)c1,23*,-2,7,2,-2,-4
CC(=O)Nc1cc(Cl)ccc1OS(=O)(=O)c1ccc(C)cc1,45*,-3,-5,0,-2,-1
Cc1cc2c3c(c1)C1(SCC(=O)N1c1ccc(F)cc1)C(=O)N3C(C)(C)CC2C (centres undefined),-6,-1,-1,15,-12,.
O=C(Cc1c[nH]c2ccccc12)Nc1ccc(Nc2cccnc2)c(-c2cc(F)cc(F)c2)c1,.,0,0,.,.,.
FC(F)(F)c1nc2nc(Cl)c(Cl)nc2n1CCCN1CCOCC1,31*,1,4,.,.,9
O=C1CCCC/C1=C\Nc1ccc(C(=O)O)c(O)c1,44*,9,3,-3,17,3
Cn1c(-c2ccccc2)c(CCO)c2ccccc21,32*,-1,6,0,-3,-7
CCCCN(C)C(=O)c1oc(=O)c2ccccc2c1-c1ccc(C)cc1,.,1,-3,.,.,.
C[C@@H]1CN(C(=O)OC(C)(C)C)CCN1c1ccc(Br)c(C#N)c1,.,-4,1,.,.,.
CC(=O)c1cc(-c2ccccc2)c(=O)n2c1CCC2,.,0,-2,.,.,.
COC/C=C/C1=CC2=CC(=O)C(C)(OC(=O)c3cnc4ccccc4n3)C(=O)C2=CN1CCOC (centres undefined),29*,0,15,-2,10,8
Cc1cc(C)c2[nH]c(O)c(N=NC(=S)NCC3CCCO3)c2c1 (centres undefined),12,2,-11,1,3,.
COc1ccccc1N1CCN(C2CCCN(C(=O)CC(F)(F)F)C2)CC1 (centres undefined),0,2,4,-4,5,.
COc1ccc(N=NC2=C(O)CC(C)(C)CC2=O)c(OC)c1,22*,-7,-12,-6,0,-90
COC(=O)C[C@H]1CC[C@H]2[C@H](COc3ccc(NS(=O)(=O)c4cccc(OC)c4)cc3C(=O)N2C)O1,.,-3,4,.,.,.
O=c1oc2cc(O)ccc2cc1S(=O)(=O)c1ccccc1,19*,7,-14,-3,4,43*
